Calls of active or inactive are those of the source. No cut-off for these calls is given here.
What was measured:
Danio rerio = species: Danio rerio; test: Antiangiogenesis activity in EGFP-labelled zebrafish embryo assessed as reduction in formation of dorsal aorta at 1.25 to 5 uM incubated for overnight by fluorescence microscopic analysis; format: functional, organism-based; details: dose 1.25-5 µM
Procedure, shortened: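 Transgenic FLK:EGFP zebrafish kept at 28 °C, pH 7.2−7.4, 14 h light/10 h dark. Embryos at 30 hpf incubated overnight with compound at 1.25, 2.5 or 5 μM beside a blank control. Fish anaesthetized, then vessels imaged by fluorescence microscopy.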

MDA-MB-435 = test: Antiproliferative activity against human MDA-MB-435 cells assessed as reduction in cell viability incubated for 72 hrs by MTT assay; format: functional, cell-based; details: MDA-MB-435, 72 h
Procedure, shortened: (§1)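 MTT viability assay. ATCC cell lines were grown in designated medium with 10% FBS at 37 °C, 5% CO2. Cells seeded at 1500−30000 per well and incubated 24 h, then exposed to compound (0−10 μg/mL) for 72 h. MTT added for 2−4 h. Formazan dissolved in DMSO (adherent) or acidified SDS overnight (suspension), absorbance read at 570 nm. Triplicates; IC50 calculated.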

[1] = Tmax in Sprague-Dawley rat at 10 mg/kg, po administered via gavage by LC-MS analysis; format: ADME, organism-based; details: in vivo
[2] = Metabolic stability in rat liver microsomes assessed as parent compound remaining at 1 uM measured after 60 mins in presence of NADPH by HPLC-MS/MS analysis; format: ADME, Microsome; details: read-out: Stabilty
Procedure, shortened: (§2)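 Compound at 1 μM incubated with 0.5 mg/mL liver microsomes and 1 mM NADPH. Samples taken at 0, 10, 15, 30, 45 and 60 min and quenched with acetonitrile. After centrifugation, supernatant analysed by HPLC-MS/MS, with percent parent remaining relative to the 0 min area.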

[3] = Metabolic stability in dog liver microsomes assessed as parent compound remaining at 1 uM measured after 60 mins in presence of NADPH by HPLC-MS/MS analysis; format: ADME, Canis lupus familiaris, Microsome; details: read-out: Stabilty; procedure, shortened: as §2
Activated CDC42 kinase 1 = Activated CDC42 kinase 1 (Homo sapiens, UniProt Q07912); test: Inhibition of human recombinant ACK1 (1 to 389 residues) using EFPIYDFLPAKKK as substrate incubated for 40 mins in presence of [gamma33P-ATP] by radiometric scintillation counting analysis
Procedure, shortened: (§3)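 Radiometric kinase assay run as an external profiling service, with ATP at the Km of each kinase. IC50 values are means of two independent experiments.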

[4] = molecular target: Ribosomal protein S6 kinase alpha-1 (Homo sapiens, UniProt Q15418); test: Inhibition of human full length recombinant RSK1 using KKKNRTLSVA as substrate incubated for 40 mins in presence of [gamma33P-ATP] by radiometric scintillation counting analysis; procedure, shortened: as §3
ZR-75-1 = test: Antiproliferative activity against human ZR-75-1 cells assessed as reduction in cell viability incubated for 72 hrs by MTT assay; format: functional, cell-based; details: ZR-75-1, 72 h; procedure, shortened: as §1
NCI-H1437 = test: Antiproliferative activity against human NCI-H1437 cells assessed as reduction in cell viability incubated for 72 hrs by MTT assay; format: functional, cell-based; details: NCI-H1437, 72 h; procedure, shortened: as §1
MDA-MB-231 [5] = test: Induction of apoptosis in human MDA-MB-231 cells assessed as late apoptotic cells at 0.01 uM incubated for 24 hrs by annexin V-FITC and propidium iodide staining based flow cytometry analysis (reference value: 0.85 %); format: functional
MDA-MB-231 [6] = test: Induction of apoptosis in human MDA-MB-231 cells assessed as live cells at 0.03 uM incubated for 24 hrs by annexin V-FITC and propidium iodide staining based flow cytometry analysis (reference value: 96.95 %); format: functional
MDA-MB-231 [7] = test: Induction of apoptosis in human MDA-MB-231 cells assessed as necrotic cells at 0.1 uM incubated for 24 hrs by annexin V-FITC and propidium iodide staining based flow cytometry analysis (reference value: 0.2 %); format: functional
MDA-MB-231 [8] = test: Induction of apoptosis in human MDA-MB-231 cells assessed as late apoptotic cells at 0.1 uM incubated for 24 hrs by annexin V-FITC and propidium iodide staining based flow cytometry analysis (reference value: 0.85 %); format: functional
MDA-MB-231 [9] = test: Inhibition of MEK phosphorylation in human MDA-MB-231 cells at 0.01 to 0.3 uM incubated for 20 hrs by Western blot analysis; format: cell-based; details: dose 0.01-0.3 µM
Procedure, shortened: (§4)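 MDA-MB-231 cells treated with a series of concentrations for 20 h at 37 °C. Cells washed with ice-cold saline and lysed in RIPA buffer with protease cocktail. Lysates cleared at 12000 rpm for 10 min at 4 °C and protein quantified by Bradford. Equal protein separated by SDS-PAGE, transferred to PVDF and probed with antibodies.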

MDA-MB-231 [10] = test: Inhibition of Fra1 phosphorylation in human MDA-MB-231 cells at >0.03 uM incubated for 20 hrs by Western blot analysis; format: functional, cell-based; details: dose microM >0.03, time 20.0 hrs; procedure, shortened: as §4
MDA-MB-231 [11] = test: Increase in cleaved caspase-3 level in human MDA-MB-231 cells incubated for 20 hrs by Western blot analysis; format: functional, cell-based; details: dose 0.01-0.3 µM
Procedure, shortened: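 MDA-MB-231 cells given a concentration series for 20 h at 37 °C. Cells lysed in RIPA with protease cocktail, cleared at 12000 rpm, 4 °C. Protein quantified by Bradford, equal amounts run on SDS-PAGE, transferred to PVDF and immunoblotted.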

[12] = Toxicity against SCID mouse xenografted with human MDA-MB-435 cells assessed as change in body weight at 10 to 40 mg/kg, po QD for 21 days and measured every 3 days; format: organism-based; details: in vivo, 504 h, dose 10-40 mg/kg/day, time 21 day
Procedure, shortened: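 Exponential-phase cells washed and injected subcutaneously (5 × 10^6 cells in 100 μL) into 5–6-week SCID mice. At 150–200 mm3, mice randomised to groups of 6. Oral dosing daily in water with 25% PEG400 and 5% DMSO; paclitaxel 10 mg/kg weekly by tail vein. Body weight measured every 3 days and side effects checked daily.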

MDA-MB-231 [13] = test: Induction of apoptosis in human MDA-MB-231 cells xenografted in SCID mouse assessed as increase in cleaved caspase-3 level in tumor tissue at 40 mg/kg, po QD for 21 days by immunohistochemical analysis; format: functional, organism-based; details: dose 40.0 mg/kg/day, time 21.0 day
Procedure, shortened: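 SCID mice carried subcutaneous MDA-MB-231 xenografts (5 × 10^6 cells in 100 μL). Oral dosing in water with 25% PEG400 and 5% DMSO began at 150–200 mm3. Tumours were removed at the end of study, formalin-fixed and paraffin-embedded, then immunostained.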

[14] = Acute toxicity in female Sprague-Dawley rat assessed as increase of body weight at 200 mg/kg, po administered as single dose and monitored every 3 days; format: organism-based; details: in vivo, 72 h
Procedure, shortened: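 Sprague-Dawley rats (n = 3) received a single oral dose of 200 mg/kg in sterile water with 25% (v/v) PEG400 plus 5% DMSO. Behaviour and side effects were monitored daily, and average body weight was measured every 3 days.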

[15] = Acute toxicity in Sprague-Dawley rat assessed as histopathological changes in heart at 100 mg/kg, po administered as single dose measured after 24 hrs by H and E staining based light microscope analysis; format: organism-based; details: in vivo
Procedure, shortened: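 Sprague-Dawley rats received a single oral dose of 100 mg/kg in sterile water with 25% (v/v) PEG400 plus 5% DMSO. Organs were examined by histology and immunohistochemistry for pathological changes. Behaviour and side effects were checked daily.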

MDA-MB-231 [16] = test: Inhibition of Fra1 expression in human MDA-MB-231 cells at >0.03 uM incubated for 20 hrs by Western blot analysis; format: functional, cell-based; details: dose microM >0.03, time 20.0 hrs; procedure, shortened: as §4

Sequence of Ribosomal protein S6 kinase alpha-1 (Q15418 whole entry): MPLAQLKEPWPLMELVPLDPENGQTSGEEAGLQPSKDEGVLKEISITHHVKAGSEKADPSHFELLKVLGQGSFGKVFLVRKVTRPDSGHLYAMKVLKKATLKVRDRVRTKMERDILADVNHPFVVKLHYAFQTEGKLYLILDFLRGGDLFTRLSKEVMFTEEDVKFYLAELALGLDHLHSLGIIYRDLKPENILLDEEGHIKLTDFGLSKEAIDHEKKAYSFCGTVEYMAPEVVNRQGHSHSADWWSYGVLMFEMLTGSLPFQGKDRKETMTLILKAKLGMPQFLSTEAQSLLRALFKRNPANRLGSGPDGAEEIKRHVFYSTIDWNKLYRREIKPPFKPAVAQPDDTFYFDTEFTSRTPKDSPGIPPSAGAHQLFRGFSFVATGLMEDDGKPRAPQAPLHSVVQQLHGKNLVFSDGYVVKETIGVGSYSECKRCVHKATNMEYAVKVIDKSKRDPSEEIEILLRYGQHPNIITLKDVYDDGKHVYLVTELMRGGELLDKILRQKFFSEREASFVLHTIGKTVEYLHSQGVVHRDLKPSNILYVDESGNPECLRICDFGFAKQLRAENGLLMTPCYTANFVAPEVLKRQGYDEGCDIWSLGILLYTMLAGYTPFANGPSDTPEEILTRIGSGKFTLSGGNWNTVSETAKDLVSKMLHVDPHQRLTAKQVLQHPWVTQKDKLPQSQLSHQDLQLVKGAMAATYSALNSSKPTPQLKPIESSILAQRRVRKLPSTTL
Sequence of Activated CDC42 kinase 1 (Q07912 whole entry, the tested form may be a part): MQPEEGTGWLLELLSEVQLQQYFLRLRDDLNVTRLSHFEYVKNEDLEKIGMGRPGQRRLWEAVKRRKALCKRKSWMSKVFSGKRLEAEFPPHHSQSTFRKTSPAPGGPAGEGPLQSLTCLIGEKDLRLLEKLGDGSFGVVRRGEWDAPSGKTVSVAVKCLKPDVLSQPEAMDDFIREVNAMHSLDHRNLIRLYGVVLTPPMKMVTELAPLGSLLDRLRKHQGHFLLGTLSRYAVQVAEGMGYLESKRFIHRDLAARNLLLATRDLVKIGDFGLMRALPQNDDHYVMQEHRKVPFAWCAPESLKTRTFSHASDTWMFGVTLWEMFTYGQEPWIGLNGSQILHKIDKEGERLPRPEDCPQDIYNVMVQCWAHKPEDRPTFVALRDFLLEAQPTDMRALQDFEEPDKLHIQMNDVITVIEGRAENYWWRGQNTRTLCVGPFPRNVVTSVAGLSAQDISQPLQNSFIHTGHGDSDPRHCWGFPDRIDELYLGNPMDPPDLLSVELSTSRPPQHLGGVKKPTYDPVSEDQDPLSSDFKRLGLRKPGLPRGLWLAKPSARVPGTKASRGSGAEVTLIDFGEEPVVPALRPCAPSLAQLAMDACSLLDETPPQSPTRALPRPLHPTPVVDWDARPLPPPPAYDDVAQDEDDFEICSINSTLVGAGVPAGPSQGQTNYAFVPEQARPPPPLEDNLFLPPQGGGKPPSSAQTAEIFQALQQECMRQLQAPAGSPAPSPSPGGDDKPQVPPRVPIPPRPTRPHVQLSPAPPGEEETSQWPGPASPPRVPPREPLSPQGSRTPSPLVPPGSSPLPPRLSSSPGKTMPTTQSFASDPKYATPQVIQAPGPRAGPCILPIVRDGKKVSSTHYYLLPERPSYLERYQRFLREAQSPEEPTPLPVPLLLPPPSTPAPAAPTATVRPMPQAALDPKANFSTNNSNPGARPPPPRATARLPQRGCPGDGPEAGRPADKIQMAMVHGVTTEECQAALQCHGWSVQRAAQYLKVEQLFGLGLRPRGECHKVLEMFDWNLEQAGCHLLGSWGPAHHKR

## Cc1ccc(NC(=O)c2ccc(C)c(C(F)(F)F)c2)cc1C#Cc1nn([C@H]2CC[C@H](O)CC2)c2ncnc(N)c12
Danio rerio
  Activity: inactive
MDA-MB-435
  IC50: 0.008 µM
[1]
  Tmax: 4 h
[2]
  remaining at 1 h, 1 µM: > 90%
[3]
  remaining at 1 h, 1 µM: > 90%
Activated CDC42 kinase 1
  IC50: 0.175 µM
[4]
  IC50: 0.559 µM
ZR-75-1
  IC50: 10 µM
NCI-H1437
  IC50: 2.34 µM
MDA-MB-231 [5]
  Activity: 3.23%
MDA-MB-231 [6]
  Activity: 78.36%
MDA-MB-231 [7]
  Activity: 1.23%
MDA-MB-231 [8]
  Activity: 17.35%
MDA-MB-231 [9]
  inhibition: Active
MDA-MB-231 [10]
  inhibition: Active
MDA-MB-231 [11]
  Activity: Dose-dependent effect
[12]
  Activity: Non-Toxic
MDA-MB-231 [13]
  Activity: Active
[14]
  Activity: Non-Toxic
[15]
  Activity: Non-Toxic
MDA-MB-231 [16]
  inhibition: Active
